From PubChem
Only some compounds are listed: those with a hit (about 4% of all), similar ones and a draw of the others.
OX1R antag-1 = antagonists of human orexin 1 receptor (OX1R) | O43613 | OX1R-expressing cells, FRET antagonist read-out | inhibition, % at 6.6 µM | 1.8% of 330,000 active; in the data active = inhibition mostly above about 38%, no sharp cut-off; inactive = mostly below about 40%;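 also: 0% = agonist challenge alone and 100% = reference antagonist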
TAAR1 ag = agonists of human TAAR1; activation, % at 3 µM; CHO RD-HGA16 TAAR1, Fluo-8 calcium fluorescence; vehicle wells 0%, saturating PEA agonist 100%; Q96RJ0; 0.99% of 360,000 active;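 active = activation above the mean activation of all test compounds in the run plus 3 SD, cut at about 38% in these data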
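System: CHO RD-HGA16 cells carrying human TAAR1 plus Gα16; Incubation: 17-24 h seeding, 75 min 37 °C dye, 30 min RT; Measured by: Fluo-8 fluorescence, 5 s baseline then 140 s kinetic read; Control set: DMSO and PEA EC100; Replication: single well for each compound.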
TAAR1 antag = human TAAR1 antagonism | inhibition, % at 3 µM | 1.5% of 360,000 active | CHO RD-HGA16 TAAR1, Fluo-8 calcium fluorescence, antagonist | AID 624466;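 active = inhibition above a per-plate cutoff, the mean inhibition of test compounds on that plate plus 3 SD, cut at about 49% in these data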;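 also: 0% = DMSO plus EC80 beta-PEA response and 100% = DMSO alone without agonist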
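System: CHO RD-HGA16 cells bearing hTAAR1. Reagent: EC80 β-phenethylamine stimulus. Schedule: seeding 17-24 h prior, 75-min 37 °C, 30-min RT dye loading. Signal: Fluo-8 intracellular calcium dye fluorescence, real-time kinetic reads. Read-out: % inhibition from peak post-agonist over basal fluorescence ratio. Benchmarks: vehicle wells and EC80 agonist wells. Replicates: n of 1.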
CHO parental Ca = counter-screen: ATP calcium response change in parental CHO cells. parental CHO-K1, ATP-induced calcium, Fluo-8 fluorescence. inhibition, % at 5.6 µM. 0.63% of 330,000 active. AID 463079;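 active = inhibition above that plate's mean sample inhibition plus 3 SD, cut at about 26% in these data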;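 also: 0% = ATP-challenged DMSO wells and 100% = DMSO wells without ATP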
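Assay system: untransfected parental CHO cell line. Also added: ATP agonist challenge. Dosing: one dose, 5.6 µM nominal. Measured by: Fluo-8 fluorescence. Read-out: % inhibition. Benchmarks: ATP wells versus no-ATP DMSO wells. Repeats: no replicates.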
OX1R antag-2 = human HCRTR1 antagonism. 0.43% of 330,000 active. CHO/OX1R cells, Fluo-8 calcium fluorescence, orexin A. inhibition, % at 5 µM. O43613;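 active = inhibition above its plate's threshold, mean inhibition of all tested compounds on the plate plus 3 SD, cut at about 37% in these data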;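 also: 0% = orexin A challenge wells and 100% = SB-334867-A antagonist wells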
NTR1 agonist = activates human neurotensin receptor 1. P30989. NTR1-U2OS beta-arrestin-GFP spot imaging, agonist mode. activation, % at 20 µM. 0.17% of 330,000 active. AID 493036;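 active = activation at or above 40% of the spot to cytoplasm intensity ratio, with at least 20 cells analyzed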;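 also: 0% = DMSO without peptide and 100% = 100 nM NTR1 peptide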
Target sequence (P30989 whole entry, looked up): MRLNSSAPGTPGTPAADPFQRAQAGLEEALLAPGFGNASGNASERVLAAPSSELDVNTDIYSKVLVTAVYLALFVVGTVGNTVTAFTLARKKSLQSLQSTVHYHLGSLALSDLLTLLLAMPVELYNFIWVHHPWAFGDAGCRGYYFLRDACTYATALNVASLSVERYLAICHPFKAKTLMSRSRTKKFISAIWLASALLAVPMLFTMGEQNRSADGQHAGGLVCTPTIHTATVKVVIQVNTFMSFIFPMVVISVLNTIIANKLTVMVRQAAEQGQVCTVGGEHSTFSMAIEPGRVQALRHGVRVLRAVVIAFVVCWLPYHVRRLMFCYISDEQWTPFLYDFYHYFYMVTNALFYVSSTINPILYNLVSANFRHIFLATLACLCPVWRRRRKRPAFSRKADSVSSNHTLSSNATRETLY
Numbers without * were called inactive; · = not tested or not shown; ! = not active in a repeat.

SMILES	OX1R antag-1	TAAR1 ag	TAAR1 antag	CHO parental Ca	OX1R antag-2	NTR1 agonist
O=C(O)Cc1sc(NC2CCCCC2)nc1-c1ccc(Cl)cc1	6	1	-14	33*	16	2
COc1ccnc(Oc2ccccc2)c1C(=O)N/C=N/OCc1ccccc1F	12	22	49*	-18	-26	0
Cc1nn(Cc2c(Cl)cccc2Cl)c(C)c1NC(=O)c1cc(C(C)C)on1	6	0	-10	91*	89*	-2
O=C(Cn1cc(C(F)(F)F)ccc1=O)OCC(=O)c1ccc[nH]1	7	1	-3	-6	-5	0
COc1cc2c(cc1NC(=O)COc1ccccc1OC)oc1ccccc12	-2	1	12	-2	-4	3
COc1cccc(CNC(=O)[C@H]2CCCN2C(=O)C2CCCN2C(=O)c2ccc(OC)c(F)c2)c1 (stereo partly drawn)	·	0	3	·	·	·
COc1c2c(cc3c1c(=O)c1ccccc1n3C)OCO2	·	-1	-9	·	·	·
Cc1n[nH]c(=O)c2c(NC(=O)CSc3nc4ccccc4c(=O)n3-c3ccc(OC(F)F)cc3)oc(C)c12	76*	5	1	-21	-8	2
O=c1[nH]c2ccccc2nc1-c1ccccc1	25	-1	-14	-14	-16	1
N#C/C(=C/c1ccc(Sc2nc3ccccc3[nH]2)o1)c1cccc(F)c1	59*	11	44	-3	7	8
COc1ccccc1N(C(=O)c1ccco1)C(C(=O)NC1CCCCC1)c1cc(OC)c(OC)c(OC)c1 (stereo not drawn)	42*	-1	-5	-23	-23	0
N/C(=N\c1nc2ccccc2o1)NC(=O)/C=C/c1ccccc1	40*	2	-26	-14	-16	2
C[C@H]1CN([C@@H](C)CO)S(=O)(=O)c2ccc(Br)cc2O[C@H]1CN(C)C(=O)c1ccccc1F	·	6	-26	·	·	·
CC(C)CC(N)c1csc(Nc2ccc(C(=O)N(C)Cc3ccccc3)cn2)n1 (stereo not drawn)	·	13	2	·	·	·
O=C(O)c1cccc(-c2ccc(/C=N/Nc3ccc([N+](=O)[O-])cc3)o2)c1	12	44*	57*	33*	54*	2
CC1=C(C(=O)N(C)C)CC(CC(=O)NCc2cccc3ccccc23)C(=O)N1CCC1=CCCCC1 (stereo not drawn)	·	7	-14	·	·	·
CCc1nnc(N/N=C/c2c(C)[nH]c3ccccc23)n1N	68*	1	-10	12	3	0
CN(Cc1ccccc1)C(=O)c1ccc(Nc2nc(C(N)Cc3ccccc3)cs2)nc1 (stereo not drawn)	·	45*	45	·	·	·
COc1ccc(S(=O)(=O)Nc2ccccc2-c2nnn(CC(=O)Nc3ccccc3OC)n2)cc1	60*	2	37	44*	33	0
Cc1c(C(=O)Nc2ccc3c(c2)OCCO3)sc2nc(-c3ccccc3)cn12	66*	10	64*	46*	68*	31
C[C@H](CO)N1C[C@H](C)[C@@H](CN(C)Cc2ccc3c(c2)OCO3)Oc2cc(Br)ccc2S1(=O)=O	·	1	50*	·	·	·
Cc1cc(C)c(NC(=O)C2CCCN2CCOC(=O)c2ccccc2)c(C)c1 (stereo not drawn)	73*	5	-8	-3	7	0
CCOC(=O)C1=C(C)Nc2ccccc2N/C1=N\S(=O)(=O)c1ccc(Cl)cc1	30*	8	32	-1	6	1
N=c1oc2c3c4c(cc2cc1C(=O)Nc1ccccc1)CCCN4CCC3	95*	·	·	62*	94*	-5
Cc1csc(NC(=O)C2=NN(c3ccccc3)C(=O)CC2)n1	20	9	7	-10	-13	-1
SMILES	OX1R antag-1	TAAR1 ag	TAAR1 antag	CHO parental Ca	OX1R antag-2	NTR1 agonist
COc1ccc(NC(=O)N(C)C[C@H]2Oc3c(NC(=O)Nc4ccccc4)cccc3C(=O)N([C@H](C)CO)C[C@@H]2C)cc1	4	5	27	1	-15	5
c1ccc(-c2ccc3c(c2)NCCN3)cc1	15	-2	0	-14	-41	-1
O=C(Nc1nc(-c2ccc(Cl)s2)cs1)c1ccncc1	44*	9	-30	-20	8	1
COc1ccc(-c2noc(CCCC(=O)NCCc3ccccc3)n2)cc1OC	15	58*	3	-10	-30	0
Cc1c(C(=O)O)cccc1-c1ccc(/C=N/Nc2ccc(Br)cc2)o1	22	23	59*	-2	6	3
CC(=O)N1CCN(CC(=O)Nc2cc([N+](=O)[O-])ccc2Cl)CC1	58	0	-4	-10	0	0
Cc1ccc(S(=O)(=O)/N=C(/Nc2ccc([N+](=O)[O-])cc2[N+](=O)[O-])c2ccccc2)cc1	52*	0	0	13	13	0
Cc1ccc(S(=O)(=O)N(C)c2ccc(C(=O)NCCc3ccccc3)cc2)cc1	16	0	-3	-4	-9	0
CCN(CC)C(=O)CSc1nnc2nnc3cc(OC)ccc3n12	76*	1	-20	-12	-6	1
O=C1NC(=O)C(Cc2cccc(Oc3ccccc3)c2)S1 (stereo not drawn)	44*	0	-22	-5	-14	0
CC(NS(=O)(=O)c1cccc(C(=O)O)c1)C12CC3CC(CC(C3)C1)C2 (stereo not drawn)	·	2	1	·	·	2
c1ccc(Cn2nnnc2C(c2cccnc2)N2CCN(c3ccccc3)CC2)cc1 (stereo not drawn)	11	22	51*	-12	-13	1
Cc1cccc(NC(=O)CC2c3ccccc3Oc3ccccc32)c1	51*	0	-14	-12	-11	-1
COc1ccccc1-c1oc2ccccc2c1C#CC1(O)CCCCC1	7	8	13	-34	-10	10
COc1ccc(N)cc1CN1CCN(c2ncc(Cc3ccccc3)cn2)CC1	·	1	-8	·	·	·
O=C(O)c1ccc(COc2ccc3ccccc3c2/C=C2/NC(=O)N(Cc3ccc(F)cc3)C2=O)cc1	·	14	56*	·	·	·
C[C@H](CO)N1C[C@H](C)[C@@H](CN(C)C(=O)NC2CCCCC2)Oc2c(NC(=O)Cc3ccccc3)cccc2C1=O	14	8	5	-28	-4	-3
O=C(/C=C/c1c(Cl)cccc1Cl)NCCc1ccccc1	7	38*	44	6	-11	6
Cn1cccc1/C=N/n1c(-c2ccc(C(C)(C)C)cc2)n[nH]c1=S	7	26	52*	2	-8	6
COC(=O)c1cccc2nc3c(C(C)O)cccc3nc12 (stereo not drawn)	50*	1	-19	-8	-19	0
Cn1c(N)c(C(=O)COC(=O)c2ccc(-c3ccccc3)cc2)c(=O)n(C)c1=O	22	6	-3	-1	22	26
Cc1ccc2c(c1)N(C(=O)CCC(=O)NC1CCC(C)CC1)CCO2 (stereo not drawn)	43*	-2	37	-8	-22	0
C/C(=N\OCC(=O)Nc1ccc(F)c(F)c1F)c1cc2ccccc2o1	65*	-1	3	-15	-1	2
CC(=O)Nc1ccc(OCC(O)Cn2c3ccccc3c3ccccc32)c(C)c1 (stereo not drawn)	16	36	65*	9	23	16
